According to ChEMBL document CHEMBL4513216, “Probing the Open Global Health Chemical Diversity Library for Multistage-Active Starting Points for Next-Generation Antimalarials” (ACS Infect Dis, 2020):

Assay: Toxicity liver stage against HepG2, at 10uM
Format: cell-based
Parameters: test concentration 10 uM, cell line HepG2-A16-CD81EGFP
Conditions: human, HepG2-A16-CD81EGFP cells; read-out: INHIBITION
Procedure, shortened: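 Uninfected HepG2-A16-CD81EGFP cells, 3 × 10^3 per well, 1536-well, plated on prespotted compound at 10 μM final, parasite-free screening media added to match infected plates; puromycin 10 μM positive, DMSO 0.5% negative; run in parallel with 48 h PbLuc assay at 37 °C, 5% CO2; viability by CellTiter-Glo luminescence, normalized to controls.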

COCc1nc(N(C)C)ncc1C(=O)OC
cytotoxicity at 10 µM: 13.2%

O=c1[nH]c(NCCO)nc2c1C1(CCCCC1)Cc1ccccc1-2
cytotoxicity at 10 µM: 7.11%

Cc1nccn1CC1CCN(C(=O)Cc2ccccc2)CC1
cytotoxicity at 10 µM: -17%

Cc1oncc1C(=O)NCC1(O)CCc2ccccc2C1 (configuration not stated)
cytotoxicity at 10 µM: -6.29%

Cc1cccc(CN2CCc3[nH]nc(C(=O)N4CCOCC4)c3C2)n1
cytotoxicity at 10 µM: 6.31%

CCS(=O)(=O)NCC1OCCc2cn(CC3CCOCC3)nc21 (configuration not stated)
cytotoxicity at 10 µM: 2.77%

Cc1ccc(NC(=O)Cn2cc(I)cn2)cc1C
cytotoxicity at 10 µM: 5.03%

COc1ccc(C2SCC(=O)Nc3ccsc32)cc1 (configuration not stated)
cytotoxicity at 10 µM: 10.5%

CCOC1(C)C(=O)c2ccccc2N1Nc1ccccc1C(=O)CC (configuration not stated)
cytotoxicity at 10 µM: 12.9%

CCN1CCN(S(=O)(=O)c2cc(C)c(C)cc2Br)CC1
cytotoxicity at 10 µM: -9.74%

CNc1ncc(CN2CCC(CCc3ccccc3)CC2)cn1
cytotoxicity at 10 µM: 5.19%

Nc1cc(N2CCOCC(Cc3ccc4[nH]ccc4c3)C2)ncn1 (configuration not stated)
cytotoxicity at 10 µM: -5.69%

Cn1cncc1CN1CCCC1c1cncc(Oc2ccc(F)cc2)n1 (configuration not stated)
cytotoxicity at 10 µM: -17.3%

Cc1noc(C)c1-c1ccnc(C2CCNCC2)c1
cytotoxicity at 10 µM: -8.41%

CCc1c(C)nc2cc(C3CCN(Cc4ccc(F)cc4)C3)nn2c1O (configuration not stated)
cytotoxicity at 10 µM: -18.6%

Cc1cc(C)nc(N2CCC(c3cncc(-n4ccnc4)n3)CC2)n1
cytotoxicity at 10 µM: -8.66%

Cc1cc(C(=O)NCCc2nc3c(s2)CCCC3)n(C)n1
cytotoxicity at 10 µM: 20.5%

CN(C)C1(C(=O)NC2CCC(Oc3ccccc3C#N)CC2)CCC1 (configuration not stated)
cytotoxicity at 10 µM: 9.92%

COC(=O)CCN(C)C(=O)c1ccc(-c2cscn2)cc1
cytotoxicity at 10 µM: -7.29%

COc1ccc(CN(C(=O)C2CCCOC2)c2ccncc2)cc1 (configuration not stated)
cytotoxicity at 10 µM: 6.35%

CC(C)c1cc(C(=O)N2CCc3ccccc3C2C(=O)O)n(C)n1 (configuration not stated)
cytotoxicity at 10 µM: 7.28%

CCN(C)S(=O)(=O)N(Cc1cscn1)c1ccccc1
cytotoxicity at 10 µM: -3.81%

CCC1CCCN(Cc2nc3ccccc3c(=O)[nH]2)C1 (configuration not stated)
cytotoxicity at 10 µM: -46%

CC(=O)c1cccc(NC(=O)NCCc2nnc[nH]2)c1
cytotoxicity at 10 µM: -39.1%

COc1ccccc1CN(Cc1cccs1)S(=O)(=O)N(C)C(C)C
cytotoxicity at 10 µM: -46.7%

Cc1ccc(CN(CC(=O)NC2CCOCC2)c2ccc(F)cc2)o1
cytotoxicity at 10 µM: 1.55%

COc1cccc(CNCc2c(C)nc3sc(C)cn23)c1OC
cytotoxicity at 10 µM: 32.8%

O=C(NCCCC(=O)N1Cc2ccccc2C1)NCc1cccnc1
cytotoxicity at 10 µM: 11.9%

CC(NCCNS(=O)(=O)c1cccc(Cl)c1)C1CCOCC1 (configuration not stated)
cytotoxicity at 10 µM: -1.6%

O=C(Nc1ccccn1)NC1CCN(c2ccccc2OC(F)F)C1 (configuration not stated)
cytotoxicity at 10 µM: 11.7%

CN1CCOC(CNCCOc2cccc(C#N)c2)C1 (configuration not stated)
cytotoxicity at 10 µM: 7.56%

CCc1ccc(C2CCCCCN2C(=O)CNC(=O)NC2CC2)o1 (configuration not stated)
cytotoxicity at 10 µM: 0.0456%

CN(c1ccc(CNC(=O)c2ccc(O)nc2)cc1)C1CCCCC1
cytotoxicity at 10 µM: -0.77%

CN(Cc1cccc(C#N)c1)c1ncc(C(N)=O)cc1Cl
cytotoxicity at 10 µM: 1.33%

O=C(NC1CCCCC1)C1CCCN(C(=O)Nc2ccccn2)C1 (configuration not stated)
cytotoxicity at 10 µM: 3.57%

Cc1nn(C)c(N(C)C)c1CNCc1cccc(Cl)c1
cytotoxicity at 10 µM: -8.27%

N#CCCN(C(=O)CN1CCCC1c1ccccc1Cl)c1ccccc1 (configuration not stated)
cytotoxicity at 10 µM: 8.22%

COCc1nc2cc(NCc3cc[nH]n3)ccc2o1
cytotoxicity at 10 µM: 6.7%

Cc1cnn(CCNCc2ccc(OCc3noc(C)n3)cc2)c1
cytotoxicity at 10 µM: 1.33%

Cc1nn(C)c(C)c1OCC(=O)NCC(O)Cc1ccccc1 (configuration not stated)
cytotoxicity at 10 µM: -3.81%

CCN(CC)C(=O)N1CCN(C(=O)C2CCCc3[nH]ncc32)CC1 (configuration not stated)
cytotoxicity at 10 µM: -2.3%

CCOC(C)c1noc(CN2CCN(c3nnc(C)s3)CC2)n1 (configuration not stated)
cytotoxicity at 10 µM: -11.1%

COCC(C)(C#N)NC(=O)COc1ccccc1 (configuration not stated)
cytotoxicity at 10 µM: 7.51%

CCC(NC(=O)NCc1cccc(N(C)C)n1)c1nccs1 (configuration not stated)
cytotoxicity at 10 µM: 23.3%

CN(CCCc1ccc(C(F)(F)F)cc1)Cc1nccn1C
cytotoxicity at 10 µM: 9.05%

O=C(c1cncc(Br)c1)N1CCCc2ccc(F)cc21
cytotoxicity at 10 µM: -1.01%

CCOc1cc(CNC(C)c2sccc2C)ccn1 (configuration not stated)
cytotoxicity at 10 µM: -8.14%

CC(NC(=O)NCCc1cnn(C)c1)c1ccc(Cl)s1 (configuration not stated)
cytotoxicity at 10 µM: -2.47%

O=C(CN1CCC(Nc2ncccn2)CC1)Nc1ccccc1
cytotoxicity at 10 µM: -17.5%

Cc1ccccc1C(=O)NC1CCN(Cc2ncc(C(C)(C)C)o2)CC1
cytotoxicity at 10 µM: -17.5%

Cc1ccc(-n2ncc(C(=O)NC3CCCCC3)c2N)cc1
cytotoxicity at 10 µM: -50.6%

Cc1cc(NC(=O)c2nc(N3CCCC3)ncc2Cl)nc(C(C)C)n1
cytotoxicity at 10 µM: 69.3%

CSc1ccc(C(CN)N2CCc3sccc3C2)cc1 (configuration not stated)
cytotoxicity at 10 µM: -5.93%

Cc1nc(NCC2CC2)nc2c1COCC21CCN(S(=O)(=O)C2CC2)C1 (configuration not stated)
cytotoxicity at 10 µM: -84.8%

COCC1CN(C(=O)Cc2cccs2)Cc2c1cnn2C (configuration not stated)
cytotoxicity at 10 µM: -65.6%

FC(F)(F)CCc1ccnc(N2CCN(CCc3ccncc3)CC2)n1
cytotoxicity at 10 µM: -5.86%

Cc1cc(F)c(C(C(=O)O)N2CCN(Cc3ccccn3)CC2)cc1Cl (configuration not stated)
cytotoxicity at 10 µM: 4.2%

CN1CCC(N(C)CCC(=O)N2CCC(Oc3ccc(Cl)cc3)CC2)C1 (configuration not stated)
cytotoxicity at 10 µM: 7.04%

Cc1cnc(C)c(N2C[C@H]3OC(=O)N(C4CCCC4)[C@H]3C2)n1
cytotoxicity at 10 µM: 12.5%

Cc1cc(NC2CCCN(Cc3ccc(F)cc3)C2)n2nc(C)cc2n1 (configuration not stated)
cytotoxicity at 10 µM: 0.0152%

c1ccc(-c2nc3c(c(NCCn4cccc4)n2)CCNCC3)nc1
cytotoxicity at 10 µM: -51.9%

COc1ccc(C(=O)N2CCC3(CC2)c2ccccc2[C@@H](N)[C@@H]3O)cc1
cytotoxicity at 10 µM: -3.34%

CN(Cc1csc(-c2ccccc2)n1)C(=O)CCn1ccccc1=O
cytotoxicity at 10 µM: -2.84%

CC(=O)N[C@@H]1Cc2ccccc2[C@H]1Nc1ccncn1
cytotoxicity at 10 µM: -43.6%

CCn1nc(CNC(=O)C2CCCN(CC(N)=O)C2)c2ccccc21 (configuration not stated)
cytotoxicity at 10 µM: -9.65%

CSC(C)CCN1CCC(n2cc(C3CCCCC3)nn2)CC1 (configuration not stated)
cytotoxicity at 10 µM: -1.39%

CN1CCC(N(C)CCC(=O)N2CCC(Cc3ccc(F)cc3)CC2)C1 (configuration not stated)
cytotoxicity at 10 µM: -1.9%

Cc1nc2c(c(NCc3ccccc3)n1)CCN(C(=O)NC(C)C)CC2
cytotoxicity at 10 µM: 28.7%

Cc1ncsc1CCN(C)C(=O)CN1C(=O)OC[C@@H]1c1ccccc1
cytotoxicity at 10 µM: -51.2%

CCCc1cc(C(=O)N(C)Cc2ccc(OC)c3ncccc23)n(C)n1
cytotoxicity at 10 µM: 37.2%

O[C@H]1Cc2ccccc2[C@H]1n1ccnc1-c1cc2n(n1)CCNC2
cytotoxicity at 10 µM: 1.58%

CN(C)c1nc2c(c(N3CCc4ccccc4C3)n1)CCNC2
cytotoxicity at 10 µM: 10.9%

CN(CCSc1ccccc1)C(=O)c1cn2c(n1)CNCC2
cytotoxicity at 10 µM: -47.4%

N#Cc1cccc(C(=O)N2CCCC(O)(CO)CC2)c1 (configuration not stated)
cytotoxicity at 10 µM: 1.29%

NC(=O)c1cc2c(nc1Oc1ccc(CN3CCCC3)cc1F)CCC2
cytotoxicity at 10 µM: -3.62%

OCCOc1ccccc1CN1CCCC(O)(CO)C1 (configuration not stated)
cytotoxicity at 10 µM: -38.7%

Cc1cc(C)cc(CN2CCN(Cc3cccc(CCN)c3)CC2=O)c1
cytotoxicity at 10 µM: -18.3%

Cc1ccsc1CN(CCN(C)C)C(=O)C1=NNC(=O)CC1
cytotoxicity at 10 µM: -13.4%

CCc1nn(C)c(Cl)c1CN1CCN(c2ccc(Cl)nn2)CC1
cytotoxicity at 10 µM: 8.01%

CC(C)Cc1cc(C(=O)N2CCC[C@H]2C(=O)N2CCOCC2)on1
cytotoxicity at 10 µM: 6.07%

COc1ncc(-c2cc(NC3CCCC3)nc3[nH]ccc23)c(OC)n1
cytotoxicity at 10 µM: 16.3%

CCCc1cc(CNC2CCN(c3nc4ccccc4s3)CC2)on1
cytotoxicity at 10 µM: -4.34%

COCc1nc2ncc3c(=O)n(-c4ccccc4OC)ccc3n2n1
cytotoxicity at 10 µM: -8.17%

CCC(=O)Nc1cccc(OCC(=O)N(C)Cc2nccn2CC)c1
cytotoxicity at 10 µM: 3.96%

Nc1nc2c(c(N3CCSCC3)n1)CCN(Cc1ccccn1)CC2
cytotoxicity at 10 µM: -53%

COc1ccc(N(c2ccccc2)c2ccc(C(=O)O)s2)cc1
cytotoxicity at 10 µM: -1.5%

Cc1ccsc1-c1nnc(C2CCN(Cc3ccc(F)cc3)CC2)o1
cytotoxicity at 10 µM: 4.58%

COCCN1CCN(CCCS(=O)(=O)N(C)C)CC1C (configuration not stated)
cytotoxicity at 10 µM: 3.54%

CC(=O)c1ccc(S(=O)(=O)NCc2cccnc2N(C)C)cc1
cytotoxicity at 10 µM: 12.6%

CC(C)C(=O)NC1CCCN(C(=O)c2ccc(O)c(Cl)c2)C1 (configuration not stated)
cytotoxicity at 10 µM: -6.04%

CCc1nc(C(=O)N2CCCC2)nn1-c1ccccc1Cl
cytotoxicity at 10 µM: -3.17%

CCOc1ccc(S(=O)(=O)NCc2cccnc2N(C)C)cc1
cytotoxicity at 10 µM: 34.7%

CCc1nc(CN(C)C2CCN(Cc3cnc(C)cn3)C2)no1 (configuration not stated)
cytotoxicity at 10 µM: 4.23%

CCc1ccc(CN2CCCCC2c2n[nH]cc2-c2cc(C)no2)cc1 (configuration not stated)
cytotoxicity at 10 µM: 35%

CO[C@@H]1CO[C@@]2(CCCN(Cc3nc(C)cs3)C2)C1
cytotoxicity at 10 µM: -138%

O=S(=O)(c1cccs1)N1Cc2nc(CN3CCCC3)oc2C1
cytotoxicity at 10 µM: -118%

CC[C@@H]1N(CC2CC2)CCC[C@]12CCC(=O)N2
cytotoxicity at 10 µM: 15.4%

COc1cccc(-c2noc(C3CCN(CC4CCCCC4)C3)n2)c1 (configuration not stated)
cytotoxicity at 10 µM: -3.44%

CNC(=O)COC1COC2(CCN(Cc3cccnc3)CC2)C1 (configuration not stated)
cytotoxicity at 10 µM: 6.53%

Cc1ccc2c(c1)C1(CCNCC1)CC2NC1CC1 (configuration not stated)
cytotoxicity at 10 µM: -117%

Cc1occc1C(=O)N1C[C@@H]2OCCN(CCN3CCCC3)[C@@H]2C1
cytotoxicity at 10 µM: -76.1%

c1cncc(OC[C@@H]2CCC[C@@]23CN(Cc2nccs2)CCO3)c1
cytotoxicity at 10 µM: -63.3%

O=C(Cc1ccccn1)N1CCN2C[C@H](Oc3cncnc3)C[C@H]2C1
cytotoxicity at 10 µM: -73%

Cc1cc(CN2CCc3c(CNc4ncccn4)cncc3C2)oc1C
cytotoxicity at 10 µM: -82.6%

Cc1noc(C)c1CN1CCc2ncnc(-c3ccc(F)cc3)c2CC1
cytotoxicity at 10 µM: -100%

Cn1cc(CN2C[C@H]3CCC[C@@]3(COc3ccccn3)C2)cn1
cytotoxicity at 10 µM: -107%

O=C(N1CCCC1)N1CCOCC2(CCN(Cc3cccs3)C2)C1 (configuration not stated)
cytotoxicity at 10 µM: -3.85%

Cc1occc1C(=O)N1CCC2(CCN(Cc3ccccn3)C2=O)C1 (configuration not stated)
cytotoxicity at 10 µM: -152%

COc1cc2c(cc1CNCc1ccnc(-n3cccn3)c1)OC(C)C2 (configuration not stated)
cytotoxicity at 10 µM: 11.2%

COc1cc(CNC(C)c2ccc(F)c(F)c2)cc2c1OCCO2 (configuration not stated)
cytotoxicity at 10 µM: -1.58%

Cc1nnc(CN2C[C@@H]3CC[C@H]2CN(C2Cc4ccccc4C2)C3)o1
cytotoxicity at 10 µM: -1.06%

CN(C)C(=O)[C@H]1C[C@H]2CN(CCc3ccccc3)C[C@@H]1O2
cytotoxicity at 10 µM: -94.2%
